# Source: PubChem (Sanford-Burnham Center for Chemical Genomics)
# Apaf1 activ: activators of human Apaf-1 apoptosome, primary screen, biochemical, DEVD-Rh110 fluorescence, uHTS; Apaf-1 apoptosome caspase-3 activation; active compounds read low; activity change, negative = activation, % at 20 µM; 330,000 compounds, 0.31% hits; AID 489031, 2010;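 active means activity change at or below -40% at 20 µM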
# Target sequence (O14727 whole entry, looked up): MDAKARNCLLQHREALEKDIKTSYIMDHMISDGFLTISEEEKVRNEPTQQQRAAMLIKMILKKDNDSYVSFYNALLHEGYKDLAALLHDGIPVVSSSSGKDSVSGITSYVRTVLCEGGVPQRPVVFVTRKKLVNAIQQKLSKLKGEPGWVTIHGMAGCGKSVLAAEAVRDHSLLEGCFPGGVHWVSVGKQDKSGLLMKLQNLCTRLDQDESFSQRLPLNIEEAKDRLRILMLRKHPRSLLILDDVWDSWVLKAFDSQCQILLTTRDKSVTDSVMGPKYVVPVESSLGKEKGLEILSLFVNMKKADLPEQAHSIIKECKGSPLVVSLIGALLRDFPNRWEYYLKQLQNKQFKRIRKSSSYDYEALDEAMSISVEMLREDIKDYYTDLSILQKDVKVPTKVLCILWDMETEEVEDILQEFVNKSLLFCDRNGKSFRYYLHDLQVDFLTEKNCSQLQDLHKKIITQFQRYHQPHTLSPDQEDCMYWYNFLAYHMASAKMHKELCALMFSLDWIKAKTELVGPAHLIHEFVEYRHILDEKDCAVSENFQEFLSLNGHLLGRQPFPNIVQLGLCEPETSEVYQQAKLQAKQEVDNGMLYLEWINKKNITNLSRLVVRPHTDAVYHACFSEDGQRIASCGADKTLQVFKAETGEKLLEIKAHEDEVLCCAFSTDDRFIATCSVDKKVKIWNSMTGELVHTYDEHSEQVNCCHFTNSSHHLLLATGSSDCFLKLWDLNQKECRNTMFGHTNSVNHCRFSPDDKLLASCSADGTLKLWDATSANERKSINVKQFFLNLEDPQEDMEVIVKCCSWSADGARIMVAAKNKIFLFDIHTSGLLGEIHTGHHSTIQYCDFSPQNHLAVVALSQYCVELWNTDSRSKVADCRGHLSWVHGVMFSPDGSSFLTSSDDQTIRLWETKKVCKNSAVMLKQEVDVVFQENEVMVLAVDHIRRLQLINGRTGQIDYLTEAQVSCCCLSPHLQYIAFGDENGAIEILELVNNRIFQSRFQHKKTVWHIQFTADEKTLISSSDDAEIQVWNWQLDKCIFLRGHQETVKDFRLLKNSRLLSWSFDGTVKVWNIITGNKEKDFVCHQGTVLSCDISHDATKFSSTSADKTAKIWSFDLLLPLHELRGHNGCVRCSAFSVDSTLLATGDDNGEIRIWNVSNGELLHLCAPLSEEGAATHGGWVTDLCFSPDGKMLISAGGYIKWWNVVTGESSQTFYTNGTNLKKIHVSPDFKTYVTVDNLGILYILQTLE
#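 system = biochemical Apaf-1 apoptosome reconstitution | buffer or medium = 20 mM HEPES pH 7.5 with CHAPS, BSA | also added = dATP and cytochrome c as apoptosome triggers, (Z-DEVD)2-Rh110 substrate | incubation = 30 min compound preincubation and 50 min reaction, both room temperature | measured by = fluorescence, 540 nm emission, 480 nm excitation | read-out basis = Caspase-3 cleavage activity downstream of Apaf-1 activation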
# Rh110 act interf: Rh110 fluorescence interference by putative Apaf-1 activators, confirmation, artefact control for Apaf-1 activator project, biochemical, 20 µM; shares compounds with Apaf1 activ; quenched caspase reaction, Ex480/Em540; fluorescence interference (activity change), % at 20 µM, hits read low; 980 tested, under 10 active;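 active means mean activity change at or below -40% when tested at 20 µM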
# Apaf-1 act conf2: Apaf-1 activators, single-dose retest, confirmation, biochemical, fluorescence, DEVD-Rh110, 20 µM; shares compounds with Apaf1 activ; reconstituted apoptosome caspase-3 activity; active compounds read low; activity change, negative = activation, % at 20 µM; 980 compounds, 5% hits; AID 504617, 2011;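 active means mean activity change at or below -40%, meaning activation of 40% or more, at 20 µM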
# * = called active by the depositor; x = no result given. Only a sample is shown.
SMILES,Apaf1 activ,Rh110 act interf,Apaf-1 act conf2
COc1ccc(NC(=O)CN(C)C(=O)C2CSC3(C)CCC(=O)N23)cc1 (stereo unspecified),42.7,x,x
CCC(C)Sc1ccc(-c2nc3ccc(C)cn3c2NC2CCCCC2)cc1 (stereo unspecified),40.9,x,x
O=C(NN=c1c(=O)c2ccccc2c1=O)c1ccccc1,96.4,x,x
c1ccc(C[C@H]2CNCCN2CCCCC2CCCCC2)cc1,49.4,x,x
O=C(CCCCCn1c(=O)[nH]c2ccsc2c1=O)N1CCN(C2CCCCC2)CC1,-386.7*,-0.1,1.7
C=CCN1C(=O)C2(OCCCO2)c2ccccc21,-42.1*,7.8,14.9
O=C(COc1ccc2c3c(c(=O)oc2c1)CCC3)N1CCN(c2ccc(F)cc2)CC1,42.4,x,x
COc1cc(/C=C/C(=O)OCC(=O)Nc2cc(C)c(C)cc2[N+](=O)[O-])ccc1O,-70.6*,-3.1,-27.1
CC(C)NC(=O)C1CCN(S(=O)(=O)c2ccc(N3CCCC3=O)cc2)CC1,-331.6*,-3.0,2.2
Fc1ccc(C2=NOC(c3nnc(-c4ccccc4)o3)C2)cc1 (stereo unspecified),-460.5*,11.0,12.5
COc1ccccc1-c1ccc(=O)n(CC(=O)NCC2CCCO2)n1 (stereo unspecified),-50.0*,-1.0,6.9
CN(C)CCCNC(=O)CC1C[C@H](C(=O)N2CCCCC2)[C@@]2(CCc3ccccc3)c3[nH]c4ccccc4c3CCN2C1=O (stereo partly specified),45.9,x,x
COc1ccc(-n2c(NC(=O)c3ccco3)c(C#N)c3nc4ccccc4nc32)cc1,96.4,x,x
O=C(COC(=O)c1cccc(Cl)c1)NCCN1C(=O)CSC1=O,-46.3*,3.5,3.1
Cc1cc(C)c2nc(N(CCN(C)C)C(=O)c3ccc(S(=O)(=O)N(C)CC4CCCO4)cc3)sc2c1 (stereo unspecified),48.7,x,x
COc1cc2cc(NC(C)=O)cc(NCc3ccccc3)c2cc1OC,87.6,x,x
c1ccc(CC2CCN(c3nc4ccccc4n4nnnc34)CC2)cc1,57.6,x,x
S=C1NCCc2ccc(Cl)cc2C1c1ccccc1Cl (stereo unspecified),-513.6*,1.0,15.9
N#Cc1c(NCCCO)nc(NCc2ccccc2)c2c1CCN(Cc1ccccc1)C2,69.0,x,x
CC(C)c1ccccc1OCC(=O)N(C)CC(=O)Nc1ccc(F)cc1,-504.5*,-1.9,8.8
Cc1c(C(=O)c2ccc(F)cc2F)c2ccccn2c1CCC#N,62.7,x,x
CCN1C(=O)C(C(=O)Nc2ccc(OC)cc2)C2CC1(C)Oc1ccccc12 (stereo unspecified),-542.0*,9.0,11.6
CCCN(CC1CC1)c1nc(N)c2c(N)nc(OC)cc2c1C#N,93.2,x,x
CCOC(=O)c1sc(NC(=O)c2ccco2)c(C#N)c1C,-210.9*,-1.3,12.3
COc1ccc(-c2nn(-c3ccccc3)cc2/C=C(\C#N)C(N)=O)cc1[N+](=O)[O-],-53.4*,-0.9,-29.4
SMILES,Apaf1 activ,Rh110 act interf,Apaf-1 act conf2
CC1=NN(c2ccccc2)C(=O)/C1=C\c1ccc(Oc2ccc([N+](=O)[O-])cc2[N+](=O)[O-])cc1,91.9,x,x
CC1(C(=O)NCc2ccccn2)C=CCN1C(=O)c1ccccc1 (stereo unspecified),-272.6*,5.5,-3.9
CCOc1cccc2sc(N(CCCN(C)C)C(=O)c3ccc(S(=O)(=O)N(CC)Cc4ccccc4)cc3)nc12,67.2,x,x
C#CCOCCOCCOCCNc1nc(N2CCN(C(=O)CCCCCCCCCCNC(=O)[C@H](CCCCN)n3cc(CCO)nn3)CC2)nc(N2CCN(C(=O)CCCCCCCCCCNC(=O)[C@H](CCCCN)n3cc(C[C@@H](C)CC)nn3)CC2)n1,67.9,x,x
CCC1(C)NC(=O)N(CC(=O)N2CCC(Cc3ccccc3)CC2)C1=O (stereo unspecified),58.3,x,x
CCN1CCN(Cc2ccc(NC(=O)c3cc(NC(=O)c4cc(-c5ccc(OC)cc5)n[nH]4)cc(OC)c3)cc2C(F)(F)F)CC1,56.3,x,x
Nc1ncc2[nH]cnc2n1,-4.1,x,x
O=C(NCCCn1ccnc1)c1noc2c1CCc1ccccc1-2,47.2,x,x
CC(=O)c1cccc(NC(=O)CSc2ccc(-c3ccco3)nn2)c1,45.2,x,x
CCCC(C(=O)NC(C)(C)C)N(Cc1ccc(F)cc1)C(=O)c1snc(C(N)=O)c1N (stereo unspecified),-107.9*,14.2,14.5
COC(=O)C1=C(C)N(Cc2ccccc2)C(=NCc2cccc(C(F)(F)F)c2)N[C@H]1c1cccc(C(F)(F)F)c1,74.5,x,x
CCOc1cccc2sc(N(CCCN(C)C)C(=O)c3ccc(S(=O)(=O)N(C)Cc4ccccc4)cc3)nc12,61.9,x,x
CN(C)c1cc(N/N=C\c2ccccc2)nc(N(C)C)n1,94.8,x,x
CCN(Cc1ccccc1)C(=O)c1c[nH]c2ccc(S(=O)(=O)N(C)CCC#N)cc2c1=O,-54.9*,3.7,5.3
COc1ccc(CC2=CC(=O)c3ccccc3C2=O)cc1,49.6,x,x
Cc1c(O)cccc1C(=O)N[C@@H](CSc1ccccc1)[C@H](O)CN1C[C@H]2CCCC[C@H]2C[C@H]1C(=O)NC(C)(C)C,29.8,x,x
Cc1cccc(-c2cc3c(nn2)-c2ccccc2C3=O)c1,91.1,x,x
COc1ccc2c(c1)OC[C@H]1[C@H]2N2C(=O)c3cc(OC)c(OC)cc3NC(=O)[C@@]2(C)[C@H]1c1ccccc1,-142.5*,5.9,12.1
O=C1C=C(Nc2ccccc2C(=O)O)c2ccccc2C1=O,91.4,x,x
COc1ccc(CCN(C)C(=O)c2ccc(COc3ccccc3)o2)cc1OC,66.3,x,x
CC1=NN(c2ccc(Cl)cc2)C(=O)C1C(c1cccc(O)c1)c1c(C)[nH]n(-c2ccc(Cl)cc2)c1=O (stereo unspecified),85.0,x,x
Cc1[nH]cnc1CSCc1ccc(Cl)cc1,-426.1*,3.3,15.8
N#Cc1ccsc1NC(=O)c1ccc(Cl)c([N+](=O)[O-])c1,47.9,x,x
COc1cc(/C=C/C(=O)OCC(=O)Nc2ccc(C)cc2[N+](=O)[O-])ccc1O,-93.7*,-2.0,-37.1
COC(=O)c1ccc(C(=O)OC)c(NC(=O)CN2CCN(c3ccccc3)CC2)c1,-190.9*,-0.8,12.5
SMILES,Apaf1 activ,Rh110 act interf,Apaf-1 act conf2
CCN(CC)c1ccc(/C=N/N2CCN(Cc3ccccc3)CC2)c(O)c1,-50.1*,0.3,13.8
O=C(O)CCCNC(=O)C(c1ccccc1)c1ccccc1,-4.7,x,x
Cc1[nH]c2ccc(C(=O)NCC(C)(C)N3CCOCC3)cc2c1C,-519.3*,0.3,7.7
O=C1CC(N2CCOCC2)=NN1c1ccc([N+](=O)[O-])cc1,94.4,x,x
COc1ccc(-c2c(C#Cc3ccc(N(C)C)cc3)c3ccccc3n2C)cc1,56.7,x,x
CCC[C@@H](CN1CCC[C@H]1CN1C(N)=NC[C@H]1CC(C)C)N1C[C@@H](Cc2ccccc2)N(CCCC2CCCC2)C1=N,59.0,x,x
CC1(C)S[C@@H]2[C@H](NC(=O)[C@H](N)c3ccccc3)C(=O)N2[C@H]1C(=O)O,-1.8,x,x
COc1cccc2c1C(=O)c1c(O)c3c(c(O)c1C2=O)C[C@@](O)(C(=O)CO)C[C@@H]3O[C@H]1C[C@H](N)[C@H](O)[C@H](C)O1,57.7,x,x
O=C(NCCc1ccccc1)c1ccccc1SCC(=O)N1CCCC1,60.3,x,x
CC[C@H](C)[C@@H](C(=O)NCCCCCCCCCCC(=O)N1CCN(C(=O)OC(C)(C)C)CC1)n1cc(CCCCN=C(NC(=O)OC(C)(C)C)NC(=O)OC(C)(C)C)nn1,56.1,x,x
Cc1noc(C)c1NC(=O)N(C)C[C@H]1Oc2ccc(NC(=O)CCN3CCOCC3)cc2C(=O)N([C@H](C)CO)C[C@@H]1C,-45.7*,5.5,12.4
CCOc1cccc(-c2cc(=O)[nH][nH]2)c1,43.9,x,x
Cn1c(=O)n(C)c2cc(/C=N/NC(=O)c3cc4cc(Br)ccc4o3)ccc21,43.0,x,x
